{"data": "Experimental data of several laboratories", "target": "Casein kinase I isoform epsilon (CSNK1E, Homo sapiens, UniProt P49674)", "note": "Compare with care: the assays were run in different laboratories."}
{"Structure (SMILES)": "Cc1c(NC(=O)c2cc(C(N)=O)nc3cc(F)ccc23)c(C(F)(F)F)nn1Cc1ccc(C(C)(C)C)cc1", "test": "cell-free assay, competition with immobilised ligand", "conditions": "1 µM", "remaining binding": "91%"}
{"Structure (SMILES)": "N[C@H]1CCN(c2nccc(-c3cnn4ncccc34)n2)C1", "test": "binding", "conditions": "1 µM", "remaining binding": "47%"}
{"Structure (SMILES)": "O=C(NCCCN1CCOCC1)c1ccc(Nc2nccc(-c3cc4ccccc4s3)n2)cc1", "test": "binding, competition with immobilised ligand", "conditions": "1 µM", "remaining binding": "100%"}
{"Structure (SMILES)": "CNCc1ccccc1-c1csc([C@@H](C)Nc2nc(C)nc3cc(OC)c(OC)cc23)c1", "test": "cell-free assay, competition with immobilised ligand", "conditions": "1 µM", "remaining binding": "99%"}
{"Structure (SMILES)": "C[C@H]1CCN(c2nccc(-c3cnn4ncccc34)n2)C1", "test": "binding", "conditions": "1 µM", "remaining binding": "49%"}
{"Structure (SMILES)": "Cc1nc(N2CC[C@@H](O)C2)ncc1-c1cc(C(F)(F)F)cc2[nH]ncc12", "test": "binding, competition with immobilised ligand", "conditions": "1 µM", "remaining binding": "79%"}
{"Structure (SMILES)": "C[C@@H](c1ccc(-n2cnc3c(N)ncnc32)cc1)N1CCc2nn(C)c(Cc3ccccc3)c2C1=O", "test": "binding, competition with immobilised ligand", "conditions": "0.1 µM", "remaining binding": "83%"}
{"Structure (SMILES)": "CC(=O)C1=C(C)N(c2cccc(C(F)(F)F)c2)C(=O)N[C@@H]1c1ccc(C#N)nc1", "test": "cell-free assay, competition with immobilised ligand", "conditions": "1 µM", "remaining binding": "100%"}
{"Structure (SMILES)": "COc1ccnn2ncc(-c3ccnc(N(C)C)n3)c12", "test": "binding", "conditions": "1 µM", "remaining binding": "75%"}
{"Structure (SMILES)": "CCN1CCN(Cc2ccc(C(=O)Nc3ccc(C)c(Oc4ccc5c(c4)CC(=O)N5)c3)cc2C(F)(F)F)CC1", "test": "binding, competition with immobilised ligand", "conditions": "1 µM", "remaining binding": "100%"}
{"Structure (SMILES)": "O=C(NCCCN1CCOCC1)c1ccc(Nc2ncc(Cl)c(-c3ccc(Cl)s3)n2)cc1", "test": "binding, competition with immobilised ligand", "conditions": "1 µM", "remaining binding": "100%"}
{"Structure (SMILES)": "O=c1nc(-c2ccccn2)sc2ccccc12", "test": "binding, competition with immobilised ligand", "conditions": "1 µM", "remaining binding": "88%"}
{"Structure (SMILES)": "Nc1ncc2c(n1)-c1c([nH]c3ccc(C#CC4CC4)cc13)CCCC2", "test": "binding, competition with immobilised ligand", "conditions": "1 µM", "remaining binding": "100%"}
{"Structure (SMILES)": "Cc1cnc(Nc2ccc(C(=O)N3CCC(N4CCCC4)CC3)cc2)nc1-c1cc2ccccc2s1", "test": "binding, competition with immobilised ligand", "conditions": "1 µM", "remaining binding": "100%"}
{"Structure (SMILES)": "F[C@@H]1CCN(c2nccc(-c3cnn4ncccc34)n2)C1", "test": "binding", "conditions": "1 µM", "remaining binding": "85%"}
{"Structure (SMILES)": "COc1cnc(Nc2cccc(S(N)(=O)=O)c2)nc1N1CCN(c2ccccc2)C(=O)C1", "test": "binding, competition with immobilised ligand", "conditions": "1 µM", "remaining binding": "100%"}
{"Structure (SMILES)": "CC(=O)N1CCC(c2ccc(C(=O)NC(=N)N)cc2C(F)(F)F)CC1", "test": "cell-free assay, competition with immobilised ligand", "conditions": "1 µM", "remaining binding": "100%"}
{"Structure (SMILES)": "O=C(NCC1CCOCC1)c1n[nH]cc1NC(=O)c1c(F)cccc1F", "test": "binding, competition with immobilised ligand", "conditions": "1 µM", "remaining binding": "81%"}
{"Structure (SMILES)": "CN(CCCC(F)(F)F)c1nccc(-c2cnn3ncccc23)n1", "test": "binding", "conditions": "1 µM", "remaining binding": "100%"}
{"Structure (SMILES)": "Cc1cc(NC(=O)c2cccc(S(F)(F)(F)(F)F)c2)cc(-n2ccn3nc(-c4cccnc4)cc23)c1", "test": "cell-free assay, competition with immobilised ligand", "conditions": "1 µM", "remaining binding": "75.7%"}
{"Structure (SMILES)": "CN(C)c1nccc(-c2cnc3ncccn23)n1", "test": "binding", "conditions": "1 µM", "remaining binding": "65%"}
{"Structure (SMILES)": "CNC(=O)[C@@H]1CC[C@@H](n2c(-c3ccc4cnccc4c3)nc3ccc(C(=O)NCc4cccc(C(N)=O)c4)cc32)C1", "test": "binding, competition with immobilised ligand", "conditions": "1 µM", "remaining binding": "100%"}
